In ChEMBL document CHEMBL1132190, “Synthesis of 1-substituted 3-(chloromethyl)-6-aminoindoline (6-amino-seco-CI) DNA minor groove alkylating agents and structure-activity relationships for their cytotoxicity” (J Med Chem, 1999) one finds IC50 and solubility data, which are given here for 10 compounds.

Values after ≈ are worked out from the molar mass of the structure shown. Bounds are passed on as bounds.

One data set relates to CHO-AA8. Briefly: Cytotoxicity in chinese hamster ovary tumor cell line-AA8, by growth inhibition assay. It is filed as functional, cell-based. The following applies: Cricetulus griseus. The gist of the method: (§1)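 Log-phase monolayers in α-MEM with 5% FBS, no antibiotics; seeded at 200 (AA8), 300 (UV4) or 50 (EMT6) cells/well. After 24 h, exposed to drug (DMSO stock, final DMSO <1%, medium pH 7.4) for 4 h at 37 °C, 5% CO₂, aerobic. Washed, then regrown 4 days. Methylene blue staining read cell density. IC50 = 50% growth inhibition versus same-plate controls.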

For another data set, the system named is EMT6. Briefly: Cytotoxicity in murine mammary carcinoma tumor cell line-EMT6, by growth inhibition assay. It is filed as functional, cell-based. Conditions: Mus musculus. The gist of the method: as §1
The next data set relates to SK-OV-3. Briefly: Cytotoxicity in human ovarian tumor cell line-SKOV3, by growth inhibition assay. Type of data set: functional, cell-based. The gist of the method:
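SKOV3 log-phase monolayers in α-MEM with 5% FBS, no antibiotics; 600 cells/well. After 24 h, 4 h aerobic drug exposure at 37 °C, 5% CO₂ (DMSO stock, final DMSO <1%, medium pH 7.4). Washed, then regrown 5 days. Methylene blue staining gave cell density. IC50 = 50% growth inhibition versus controls on the same plate.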

The subject of a further data set is UV4. Briefly: Cytotoxicity in chinese hamster ovary tumor cell line -UV4 (repair deffective ERCC-1 mutant), by growth inhibition assay. Type of data set: functional, cell-based. The following applies: Cricetulus griseus. The gist of the method: as §1
Data set [1] can be described thus: Solubility in 0.1 M phosphate buffer (pH 7.0) at room temperature. It is filed as physicochemical. Conditions: read-out: S. The gist of the method: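 Solid suspended in 0.1 M phosphate buffer pH 7.0, sonicated 5 min at room temperature, centrifuged 5 min. Supernatant assayed by HPLC against a standard curve of known concentrations in acetonitrile. Three determinations, averaged.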

With `COc1ccc2oc(S(=O)(=O)N3CC(CCl)c4ccc(N)cc43)cc2c1` (stereo not given), the IC50 (as a rule, the midpoint of a concentration-inhibition curve) with CHO-AA8 amounted to 6600 nM; with EMT6, 2600 nM; in the data set on SK-OV-3, 4400 nM; in the data set on UV4, 2800 nM.
For `Nc1ccc2c(c1)N(C(=O)c1cc3cc(NC(=O)c4cc5ccccc5o4)ccc3[nH]1)CC2CCl` (stereo not given), the IC50 in the data set with CHO-AA8 was 160 nM; in the data set on EMT6, 190 nM; with SK-OV-3 it was 600 nM; in the data set with UV4 it was 87 nM.
For the compound `CCCC(=O)Nc1cc(/C=C/C(=O)N2CC(CCl)c3ccc(N)cc32)n(C)c1` (stereo not given), the IC50 with CHO-AA8 is 2100 nM; in the data set with EMT6 it was 910 nM; in the data set on SK-OV-3, 1900 nM; in the data set with UV4, 310 nM.
Turning to `COc1cc2cc(C(=O)N3CC(CCl)c4ccc(N)cc43)[nH]c2cc1OCCN(C)C` (stereo not given), the IC50 turned out to be 220 nM with CHO-AA8, 110 nM in the data set with EMT6, 150 nM with SK-OV-3 and 39 nM in the data set on UV4. In data set [1], the solubility was more than 1200 µM.
For `CN(C)CCOc1ccc2[nH]c(C(=O)N3CC(CCl)c4ccc(N)cc43)cc2c1` (stereo not given), in that order: 160 nM, 120 nM, 260 nM, 44 nM and 700 µM (≈ 289 µg/mL).
For `COc1ccc2[nH]c(C(=O)N3CC(CCl)c4ccc(N)cc43)cc2c1` (stereo not given), in that order: 310 nM, 230 nM, 670 nM, 47 nM and 23 µM (≈ 8.18 µg/mL).
Consider `COc1ccc2[nH]c(S(=O)(=O)N3CC(CCl)c4ccc(N)cc43)cc2c1` (stereo not given), for which the IC50 in the data set on CHO-AA8 was found to be 8200 nM; with EMT6, 4900 nM; with SK-OV-3, 2700 nM; in the data set with UV4, 4300 nM.
For `COc1ccc2oc(C(=O)N3CC(CCl)c4ccc(N)cc43)cc2c1` (stereo not given), in that order: 880 nM, 640 nM, 1100 nM and 120 nM.
Take `COc1cc(OCCN(C)C)c2[nH]c(C(=O)N3CC(CCl)c4ccc(N)cc43)cc2c1` (stereo not given): the IC50 with CHO-AA8 turned out to be 140 nM; in the data set on EMT6 it was 90 nM; in the data set with SK-OV-3, 160 nM; with UV4, 29 nM. Moreover, in data set [1], the solubility came out at 47 µM (≈ 20.8 µg/mL).
Taken in the same sequence, the figures for `COc1cc2cc(C(=O)N3CC(CCl)c4ccc(N)cc43)[nH]c2c(OC)c1OC` (stereo not given) were 350 nM, 270 nM, 630 nM, 55 nM and 32 µM (≈ 13.3 µg/mL).
